# Measurements pooled from the literature.
# Lines come from different studies, so protocols differ.
# BCHE: Cholinesterase (BCHE, Equus caballus, UniProt P81908)
# PTGS1: Prostaglandin G/H synthase 1 (PTGS1, Ovis aries, UniProt P05979)
# AGTR2: Type-2 angiotensin II receptor (AGTR2, Homo sapiens, UniProt P50052)
SMILES,target,effect on,mode,technique,concentration,inhibition [%]
COc1cc2c(cc1OC)C(=O)N(CC1CCN(Cc3ccc(F)nc3)CC1)C2,BCHE,enzyme activity,inhibitor,Ellman,1 µM,-4.8
Cn1cc(-c2cccc(N3CCc4c(sc5c4CC(C)(C)C5)C3=O)c2CO)cc(Nc2ccncn2)c1=O,"SRSF protein kinase 2 (SRPK2, Homo sapiens, UniProt P78362)",enzyme activity,inhibitor,,1 µM,-3
CS(=O)(=O)c1ccc(-c2ncc(Cl)cc2-c2nc3ccccc3s2)cc1,PTGS1,enzyme activity,inhibitor,absorbance,10 µM,0
CCCCCCCCCCCC(=O)OC[C@@H](COP(=O)(O)OCCNC(=O)c1ccc(Cn2c(=O)[nH]c3c(N)nc(OCCOC)nc32)cc1)OC(=O)CCCCCCCCCCC,"Androgen receptor (Ar, Rattus norvegicus, UniProt P15207)",ligand displacement,,radioligand,10 µM,55
COCc1c(-c2cc3cc(C)cc(OC)c3s2)c2c(N)ncnn2c1CN1CCNC(=O)C1,AGTR2,ligand displacement,,radioligand,10 µM,9
COc1cc2c(cc1OC)C(=O)N(Cc1n[nH]c3ccccc13)C2,BCHE,enzyme activity,inhibitor,Ellman,1 µM,-2.7
Nc1ccc(-c2nc3ccccc3s2)c(-c2cccc(O)c2)c1,PTGS1,enzyme activity,inhibitor,absorbance,10 µM,27.7
COc1cc2c(cc1OC)C(=O)N(CC1CCN(Cc3cccc(C)n3)CC1)C2,BCHE,enzyme activity,inhibitor,Ellman,1 µM,3.4
Cc1ccc(-c2nc3ccccc3s2)c(-c2ccc(S(N)(=O)=O)cc2)c1,PTGS1,enzyme activity,inhibitor,absorbance,10 µM,9.6
COc1ccc(S(=O)(=O)N2CCCCC2)cc1C,AGTR2,ligand displacement,,radioligand,10 µM,< 30
Nc1ccc(-c2nc3ccccc3s2)c(-c2ccc(O)cc2)c1,PTGS1,enzyme activity,inhibitor,absorbance,10 µM,14.2
COc1cc2c(cc1OC)C(=O)N(Cc1cccnc1)C2,BCHE,enzyme activity,inhibitor,Ellman,1 µM,-12.2
Nc1ccc(-c2ccccc2)c(-c2nc3ccccc3s2)c1,PTGS1,enzyme activity,inhibitor,absorbance,10 µM,59.1
COc1nccc(CN2Cc3cc(OC)c(OC)cc3C2=O)n1,BCHE,enzyme activity,inhibitor,Ellman,1 µM,6.1
O=C(Nc1cccnn1)N1CCN([C@@H]2CCOc3cc(C(F)(F)F)ccc32)CC1,AGTR2,cell-free assay,,,20 µM,0
Cn1cc(-c2cc(F)cc(N3CCn4c(cc5c4CCCC5)C3=O)c2CO)cc(Nc2ccc(N3CCN(C4COC4)CC3)cn2)c1=O,"Serine/threonine-protein kinase MRCK alpha (CDC42BPA, Homo sapiens, UniProt Q5VT25)",enzyme activity,inhibitor,,0.1 µM,2
CN(C)Cc1ccc(-c2nc3ccccc3s2)c(-c2cccc(O)c2)c1,PTGS1,enzyme activity,inhibitor,absorbance,10 µM,30.7
C#Cc1n[nH]c2c(-c3cn(C(C)c4ccccn4)c(=O)[nH]c3=O)cc(F)cc12 (stereo not shown),"Serine/threonine-protein kinase MARK1 (MARK1, Homo sapiens, UniProt Q9P0L2)",enzyme activity,inhibitor,,1 µM,11.2
COc1cc2c(cc1OC)C(=O)N(CC1CCN(Cc3ccncc3)CC1)C2,BCHE,enzyme activity,inhibitor,Ellman,1 µM,8.2
C[C@H](C(=O)N[C@H]1COc2ccccc2[C@@H]1S(C)(=O)=O)c1ccc(F)cc1,AGTR2,cell-free assay,,,10 µM,4
Cc1ccc(-c2nc3ccccc3s2)c(-c2ccc(S(C)(=O)=O)cc2)c1,PTGS1,enzyme activity,inhibitor,absorbance,10 µM,9.7
COc1cc2c(cc1OC)C(=O)N(CC1CCN(Cc3ccccn3)CC1)C2,BCHE,enzyme activity,inhibitor,Ellman,1 µM,5.4
